Source: ChEMBL document CHEMBL1122292, “Aza analogues of lucanthone: synthesis and antitumor and bactericidal properties” (J Med Chem, 1983)

How the values were obtained:
Type in all cases: functional, organism-based
Bacillus subtilis = assay: In vitro antibiotic activity against Bacillus subtilis ATCC 6633 at 1.8E-8 mol dose; - symbol indicates negative result.
Procedure, shortened: (§1)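 Compounds were dissolved in ethyl alcohol at 3–5 × 10⁻⁶ mol/mL. Aliquots of 5, 10 or 20 μL were applied to 6-mm filter disks and dried under a light nitrogen stream. The disks were laid on an agar overlay inoculated with the test organism and incubated at 37 °C for 24 h. Inhibition-zone diameters were then measured.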

Candida albicans [1] = assay: In vitro antibiotic activity against Candida albicans at 1.8E-8 mol dose; - symbol indicates negative result.; procedure, shortened: as §1
Candida albicans [2] = assay: In vitro antibiotic activity against Candida albicans at 3.6E-8 mol dose; - symbol indicates negative result.; procedure, shortened: as §1
Escherichia coli = assay: In vitro antibiotic activity against Escherichia coli ATCC 10536 at 7.2E-8 mol dose; ++ symbol indicates slight constraint, transient positive result.; procedure, shortened: as §1
Staphylococcus aureus [3] = assay: In vitro antibiotic activity against Staphylococcus aureus ATCC 6358P at 1.8E-8 mol dose; +/- symbol indicates slightly positive result.; procedure, shortened: as §1
Staphylococcus aureus [4] = assay: In vitro antibiotic activity against Staphylococcus aureus ATCC 6358P at 3.6E-8 mol dose; +/- symbol indicates slightly positive result.; procedure, shortened: as §1
Staphylococcus aureus [5] = assay: In vitro antibiotic activity against Staphylococcus aureus ATCC 6358P at 7.2E-8 mol dose; +/- symbol indicates slightly positive result.; procedure, shortened: as §1
Candida albicans [6] = assay: In vitro antibiotic activity against Candida albicans at 7.2E-8 mol dose; - symbol indicates negative result.; procedure, shortened: as §1

CCN(CC)CCCNc1nc(C)cc2nc3ccccc3c(O)c12
Antibiotic activity (Bacillus subtilis): Negative result
Antibiotic activity (Candida albicans [1]): Negative result
Antibiotic activity (Candida albicans [2]): Negative result
Antibiotic activity (Escherichia coli): slight constraint, transient positive result
Antibiotic activity (Staphylococcus aureus [3]): +/-
Antibiotic activity (Staphylococcus aureus [4]): +/-
Antibiotic activity (Staphylococcus aureus [5]): +/-
Antibiotic activity (Candida albicans [6]): Negative result
